In the assay the test system is SUM159 tumorsphere formation, imaging count, 8-9 days. The experiment in a line: blockade of breast tumor sphere growth – imaging, SUM159 cells, single point, dry powder, orthogonal assay for breast cancer stem cell project, late-stage follow-up (AID 504623). Conditions: at 25 µM; hits give high values. The gist of the method: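 Material: SUM159 tumorsphere culture. Buffer or medium: medium plus 0.5% methylcellulose. Timing: 8-day incubation, 37 °C. Detection: Brightfield imaging at 2x, 9 sites/well. Format: Low-attachment wells.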

Each structure is given as a SMILES string. Results filed as inconclusive are left out. Calls of active or inactive are those of the source.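 How the source made its calls: active means mean replicate inhibition of at least 25% with at least 60% of replicates reaching that level; inconclusive means only one of the two criteria is met; inactive means neither criterion met.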

Experimental findings from PubChem BioAssay AID504623 (Broad Institute, 2011) are described below.

One may read the inhibition as the change of the read-out against control, counted positive when it falls. Take `O=C(COc1ccc(Cl)cc1Cl)N/N=C/c1ccc[nH]1`: the inhibition was -22.3% (inactive). As to `CC(C)(C)c1ccc(C2CC2C(=O)N/N=C/c2ccc[nH]2)cc1` (centres undefined), the inhibition is 62.8%.

`O=C(COc1c(Cl)cc(Cl)cc1Cl)N/N=C/c1ccc[nH]1`: the inhibition is -7.47% (inactive).

For `Cc1csc(NC(=O)c2ccc(COc3cccc(Cl)c3)o2)n1`, the inhibition is 19.5% (inactive). Consider `Cc1cc(Cl)ccc1OCC(=O)N/N=C/c1ccc[nH]1`, for which the inhibition is 3.98% (inactive). To `CC(C)(C)c1ccc2c(c1)OC(C(=O)N/N=C/c1ccc[nH]1)CO2` (centres undefined) belongs 34.1%; to `Cc1csc(NC(=O)c2ccc(COc3cccc(OC(F)(F)F)c3)o2)n1`, 22.2% (inactive). With `Cc1csc(NC(=O)c2ccc(COc3ccccc3)o2)n1`, the inhibition is 21.4% (inactive). In the case of `O=C(/C=C/c1ccc(-c2ccccc2)cc1)NC1=NCCS1` it was 4.08% (inactive); in that of `CC(C)c1ccc(/C=C/C(=O)Nc2ccccc2)cc1`, 62.4%; in that of `Cc1csc(NC(=O)c2ccc(COc3ccccc3F)o2)n1`, 4.83% (inactive).

Turning to `Cc1csc(NC(=O)c2ccc(COc3cccc(C#N)c3)o2)n1`, the inhibition was 44.2%. To `COc1cccc(OCc2ccc(C(=O)Nc3nc(C)cs3)o2)c1` belongs -6.02% (inactive); to `CC(C)c1ccc(/C=C/C(=O)NC2=NCCS2)cc1`, 10.4% (inactive).
